Test results as given in paper PMC9643156 (Acta Pharmaceutica Sinica. B, 2022).

Key:
LNCaP-ENZR xenografts = experiment: LNCaP-ENZR subcutaneous xenografts; type: in vivo, NOD-SCID mice; conditions: LLU-206 10, 25 mg/kg via tail vein; ENZ 10 mg/kg by gavage
[1] = system: 22RV1 orthotopic xenografts; experiment: 22RV1 orthotopic xenografts; type: in vivo, BALB/c-nude mice; conditions: LLU-206 25 mg/kg i.v.; ENZ 10 mg/kg p.o.
Procedure, shortened: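 Mice aged 6–8 weeks carried 22RV1 tumours implanted orthotopically in the prostate. Tumour growth was followed by bioluminescence imaging and analysed as average fluorescence values, n = 6 per group. Relative tumour weight was recorded at the end. Paraffin-embedded tumours were H&E-stained and stained for Ki-67 by IHC; Ki-67 and necrotic area were quantified by image analysis. Data are mean ± SEM, one-way ANOVA with Tukey.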

[2] = system: LNCaP, 22RV1 and LNCaP-ENZR cells; experiment: Viability screen of 197 compounds in PCa cells; type: cell-based; conditions: 20 μmol/L, 72 h, 22RV1, LNCaP-ENZR cells

SMILES | antitumor activity in LNCaP-ENZR xenografts (tumor volume, tumor weight, serum PSA) (LNCaP-ENZR xenografts) | growth of 22RV1 orthotopic xenografts [1] | anti-PCa activity / inhibition of proliferation in the viability screen [2]
CNC(=O)c1ccc(N2C(=S)N(c3ccc(C#N)c(C(F)(F)F)c3)C(=O)C2(C)C)cc1F [ENZ, Enzalutamide] | completely resistant | exhibited resistance | 
CNC(=O)c1ccc(N2C(=S)N(c3cnc(C#N)c(C(F)(F)F)c3)C(=O)C23CCC3)cc1F [ARN-509, apalutamide] |  |  | no significant inhibition
CC(O)c1cc(C(=O)N[C@@H](C)Cn2ccc(-c3ccc(C#N)c(Cl)c3)n2)[nH]n1 (stereo partly shown) [ODM-201, darolutamide] |  |  | no significant inhibition
